Source: ChEMBL document CHEMBL1129563, “Opioid antagonist activity of naltrexone-derived bivalent ligands: importance of a properly oriented molecular scaffold to guide "address" recognition at kappa opioid receptors” (J Med Chem, 1996)

Experiments:
[1] = molecular target: T1, Opioid receptors; mu & delta (Homo sapiens) (UniProt P41143+P35372); experiment: Selectivity ratio between delta to that of mu opioid receptor; format: protein assay
Summary of the method: (§1)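 Antagonism was tested on electrically stimulated guinea pig ileum (morphine, EK, DAMGO, U-50488) and mouse vas deferens (DADLE, DPDPE). Antagonist (usually 100 nM, some at 20 nM) was incubated 15 min before agonist. IC50 ratio is agonist IC50 with antagonist over control IC50 in the same preparation. Ke = [antagonist]/(IC50 ratio − 1). Three or more replicates were run. Selectivity is given as Ke ratios.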

[2] = molecular target: T2, Opioid receptors; mu & kappa (Homo sapiens) (UniProt P41145+P35372); experiment: Selectivity ratio between kappa to that of mu opioid receptor; format: protein assay; summary of the method: as §1
[3] = tested on: Delta-type opioid receptor; experiment: Delta opioid activity on Mouse vas deference using DADLE as standard; summary of the method: as §1
[4] = Kappa opioid activity was evaluated on electrically stimulated guinea pig ileum by using ethylketazocine (EK) as standard.; format: tissue-based; summary of the method: as §1
[5] = molecular target: Delta-type opioid receptor (Mus musculus) (UniProt P32300); experiment: Ke value is obtained from IC50 ratio values when compared with delta opioid agonists in MVD preparations using DADLE as radioligand; format: functional; summary of the method: as §1
[6] = molecular target: Mu-type opioid receptor (Cavia porcellus) (UniProt P97266); experiment: Ke value is obtained from IC50 ratio value when compared with Opioid receptor mu 1 agonist in Guinea pig Ileum using DAMGO as radioligand; format: functional, tissue-based; summary of the method: as §1
[7] = molecular target: Kappa-type opioid receptor (Cavia porcellus) (UniProt P41144); experiment: Ke value was obtained from IC50 ratio values when compared with Opioid receptor kappa 1 agonist in Guinea pig Ileum using EK as radioligand; format: functional, tissue-based; summary of the method: as §1
[8] = Mu opioid activity was evaluated on electrically stimulated guinea pig ileum by using morphine(M) as standard.; format: tissue-based; summary of the method: as §1
[9] = molecular target: T3, Kappa-type opioid receptor (Cavia porcellus, UniProt P41144); experiment: Binding affinity against Opioid receptor kappa 1 in Guinea pig brain membranes; format: cell membranes, Membrane
Summary of the method: (§2)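 Competition binding against radioligands in guinea pig brain membranes. μ sites used [3H]DAMGO. κ sites used [3H]EK with 1 μM DAMGO, and δ sites used [3H]DADLE with 1 μM DAMGO. Ki is the geometric mean of three replicates. Selectivity is given as δ/μ and κ/μ Ki ratios.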

[10] = molecular target: T1, Opioid receptors; mu & delta (Homo sapiens); experiment: Selectivity ratio between delta and mu opioid receptor from guinea pig brain membrane; summary of the method: as §2
[11] = molecular target: T2, Opioid receptors; mu & kappa (Homo sapiens); experiment: Selectivity ratio between kappa and mu opioid receptor from guinea pig brain membrane; summary of the method: as §2
Mu-type opioid receptor [12] = molecular target: T4, Mu-type opioid receptor (Cavia porcellus, UniProt P97266); experiment: Opioid receptor mu 1 antagonistic activity in guinea pig ileum; format: functional, tissue-based; summary of the method: as §1
Mus musculus [13] = experiment: Antagonistic activity after […] with a peak time of 30 mins in mice (using DPDPE as agonist, delta selective); format: functional
Summary of the method: (§3)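 Tail-flick test in Swiss Webster mice. The antagonist was given sc at 6.2 μmol/kg, timed so its 30 min peak fell at the centre of the observation period. Morphine and U-50488 were given sc (μmol/kg) and DPDPE icv (nmol/mouse). Agonist ED50 was found in control and treated mice and expressed as the treated/control ED50 ratio.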

[14] = molecular target: Kappa-type opioid receptor (Homo sapiens) (UniProt P41145); experiment: Selectivity ratio between Ke value to that of DAMGO (using U-50488 as agonist; k agonist/DAMGO); format: functional
Summary of the method: (§4)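 Ke values came from IC50 ratios (n ≥ 3) in GPI and MVD, with antagonist preincubated 15 min. Ke = [antagonist]/(IC50 ratio − 1). The reported ratio is Ke against a κ agonist (EK, U-50488) or δ agonist (DADLE, DPDPE) divided by Ke against DAMGO.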

[15] = molecular target: T3, Kappa-type opioid receptor; experiment: Binding affinity against Kappa Opioid receptor in Guinea pig brain membranes; format: cell membranes, Membrane; summary of the method: as §2
[16] = molecular target: Kappa-type opioid receptor (Cavia porcellus) (UniProt P41144); experiment: Ke value was obtained from IC50 ratio value when compared with kappa opioid agonist in Guinea pig Ileum using EK as radioligand; format: functional, tissue-based; summary of the method: as §1
[17] = Ratio of antagonistic activity treated/control in Mice; antinociceptive effect of morphine opioid agonist in Mice; format: functional; summary of the method: as §3
[18] = molecular target: Kappa-type opioid receptor (Homo sapiens) (UniProt P41145); experiment: Selectivity ratio between Ke value to that of DAMGO (using EK as agonist; k agonist/DAMGO); format: functional; summary of the method: as §4
[19] = molecular target: Delta-type opioid receptor (Mus musculus) (UniProt P32300); experiment: Ke value was obtained from IC50 ratio value when compared with delta opioid agonist in MVD preparations using DADLE as radioligand; format: functional; summary of the method: as §1
[20] = molecular target: Mu-type opioid receptor (Cavia porcellus) (UniProt P97266); experiment: Ke value was obtained from IC50 ratio value when compared with Opioid receptor mu 1 agonist in Guinea pig Ileum using DAMGO as radioligand; format: functional, tissue-based; summary of the method: as §1
Mu-type opioid receptor [21] = molecular target: T4, Mu-type opioid receptor; experiment: Binding affinity against Opioid receptor mu 1 in Guinea pig brain membranes; format: cell membranes, Membrane; summary of the method: as §2
[22] = Ratio of antagonistic activity of treated/control; antinociceptive effect of U-50488 opioid agonist in Mice; format: functional; summary of the method: as §3
[23] = molecular target: Kappa-type opioid receptor (Cavia porcellus) (UniProt P41144); experiment: Ke value was obtained from IC50 ratio value when compared with Opioid receptor kappa 1 agonist in Guinea pig Ileum using U-50488 as radioligand; format: functional, tissue-based; summary of the method: as §1
Mus musculus [24] = experiment: Antagonistic activity after subcutaneous administration (6.2 umol/kg) with a peak time of 30 mins in mice (using U-50488 as agonist, kappa selective); format: functional; settings: sc, 0.5 h; summary of the method: as §3
[25] = molecular target: Delta-type opioid receptor (Homo sapiens) (UniProt P41143); experiment: Selectivity ratio between Ke value to that of DAMGO (using DADLE as agonist; delta agonist/DAMGO); format: functional; summary of the method: as §4
[26] = Ratio of antagonistic activity of treated/control; antinociceptive effect of DPDPE opioid agonist in Mice; format: functional; summary of the method: as §3
[27] = molecular target: Delta-type opioid receptor (Homo sapiens) (UniProt P41143); experiment: Ke value was obtained from IC50 ratio value when compared with delta opioid agonist in […] using DPDPE as radioligand; format: functional, tissue-based; settings: target entry is the homologue from another species
[28] = molecular target: Delta-type opioid receptor (Homo sapiens) (UniProt P41143); experiment: Selectivity ratio between Ke value to that of DAMGO (using DPDPE as agonist; delta agonist/DAMGO); format: functional; summary of the method: as §4
Mus musculus [29] = experiment: Antagonistic activity after subcutaneous administration (6.2 umol/kg) with a peak time of 30 mins in mice (using morphine as agonist, mu selective); format: functional; settings: sc, 0.5 h; summary of the method: as §3
[30] = Selectivity ratio between DADLE and ethylketazocine potencies in GPI and MVD preparations; summary of the method: as §1
[31] = Selectivity ratio between morphine and ethylketazocine potencies in GPI and MVD preparations; summary of the method: as §1

T4 sequence (P97266 whole entry): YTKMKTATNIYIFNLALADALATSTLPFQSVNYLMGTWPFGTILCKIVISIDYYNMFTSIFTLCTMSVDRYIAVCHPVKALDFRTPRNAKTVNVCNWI
Sequence of Mu-type opioid receptor (Cavia porcellus) (P97266 whole entry): as above
Sequence of Delta-type opioid receptor (Mus musculus) (P32300 whole entry): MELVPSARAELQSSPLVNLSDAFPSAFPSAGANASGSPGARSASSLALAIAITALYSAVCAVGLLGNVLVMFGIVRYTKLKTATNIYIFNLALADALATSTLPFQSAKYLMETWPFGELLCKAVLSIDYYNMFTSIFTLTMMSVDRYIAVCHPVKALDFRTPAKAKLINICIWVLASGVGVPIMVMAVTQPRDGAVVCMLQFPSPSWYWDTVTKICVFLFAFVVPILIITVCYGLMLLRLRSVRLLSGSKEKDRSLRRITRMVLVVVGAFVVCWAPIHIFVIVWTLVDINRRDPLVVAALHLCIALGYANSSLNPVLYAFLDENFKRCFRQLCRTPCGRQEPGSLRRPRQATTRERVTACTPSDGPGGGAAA
Sequence of Kappa-type opioid receptor (Cavia porcellus) (P41144 whole entry): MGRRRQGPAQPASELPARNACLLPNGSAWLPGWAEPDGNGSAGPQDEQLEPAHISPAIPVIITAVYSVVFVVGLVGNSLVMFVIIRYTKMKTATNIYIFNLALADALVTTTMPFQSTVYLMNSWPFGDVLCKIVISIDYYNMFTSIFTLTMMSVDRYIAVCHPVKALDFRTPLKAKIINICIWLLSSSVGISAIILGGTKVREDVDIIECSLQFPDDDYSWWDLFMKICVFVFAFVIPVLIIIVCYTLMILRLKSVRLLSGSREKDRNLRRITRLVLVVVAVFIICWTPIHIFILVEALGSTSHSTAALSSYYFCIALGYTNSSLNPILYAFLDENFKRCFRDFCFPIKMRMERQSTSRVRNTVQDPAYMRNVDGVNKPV
T2 sequence (P35372 whole entry, looked up): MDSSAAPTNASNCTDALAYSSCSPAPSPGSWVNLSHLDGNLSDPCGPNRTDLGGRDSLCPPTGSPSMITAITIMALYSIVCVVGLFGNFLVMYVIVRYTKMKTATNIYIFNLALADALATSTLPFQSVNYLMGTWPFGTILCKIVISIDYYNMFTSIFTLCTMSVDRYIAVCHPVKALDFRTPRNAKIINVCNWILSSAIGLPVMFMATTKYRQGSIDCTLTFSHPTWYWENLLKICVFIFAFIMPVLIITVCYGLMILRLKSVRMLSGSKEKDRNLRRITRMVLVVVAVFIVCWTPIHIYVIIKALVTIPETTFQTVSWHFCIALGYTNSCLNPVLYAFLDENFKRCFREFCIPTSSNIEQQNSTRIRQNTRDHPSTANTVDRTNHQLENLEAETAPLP
T2 sequence (P41145 whole entry, looked up): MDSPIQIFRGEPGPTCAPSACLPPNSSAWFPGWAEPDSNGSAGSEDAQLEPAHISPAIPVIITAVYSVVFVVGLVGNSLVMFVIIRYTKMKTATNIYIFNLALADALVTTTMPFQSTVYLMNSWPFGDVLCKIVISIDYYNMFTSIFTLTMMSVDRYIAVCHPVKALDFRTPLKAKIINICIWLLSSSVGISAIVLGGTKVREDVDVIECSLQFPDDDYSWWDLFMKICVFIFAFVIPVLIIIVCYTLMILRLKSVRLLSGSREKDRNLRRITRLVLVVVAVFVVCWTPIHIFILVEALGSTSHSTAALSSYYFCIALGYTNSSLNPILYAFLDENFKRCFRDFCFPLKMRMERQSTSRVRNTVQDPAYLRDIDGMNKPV
T1 sequence (P35372 whole entry, looked up): as the sequence (P35372 whole entry, looked up) above
T1 sequence (P41143 whole entry, looked up): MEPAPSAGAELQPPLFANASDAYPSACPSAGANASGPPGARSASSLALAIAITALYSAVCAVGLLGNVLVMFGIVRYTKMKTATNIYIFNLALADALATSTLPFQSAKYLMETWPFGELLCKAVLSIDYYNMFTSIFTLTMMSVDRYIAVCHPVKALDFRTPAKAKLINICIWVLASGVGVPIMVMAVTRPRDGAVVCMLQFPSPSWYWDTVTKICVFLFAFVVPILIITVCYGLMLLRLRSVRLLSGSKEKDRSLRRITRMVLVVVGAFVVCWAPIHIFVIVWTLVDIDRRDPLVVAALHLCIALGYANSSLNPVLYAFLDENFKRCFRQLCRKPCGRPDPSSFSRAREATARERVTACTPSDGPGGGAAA
Sequence of Delta-type opioid receptor (Homo sapiens) (P41143 whole entry): as the sequence (P41143 whole entry, looked up) above
T3 sequence (P41144 whole entry): as the sequence (P41144 whole entry) above
Sequence of Kappa-type opioid receptor (Homo sapiens) (P41145 whole entry): as the sequence (P41145 whole entry, looked up) above

N[C@]1(C(=O)O)CC[C@@]2(O)[C@H]3Cc4ccc(O)c5c4C2(CCN3CC2CC2)[C@H]1O5
Ke selectivity ratio [1]: 214 | Ke selectivity ratio [2]: 30 | IC50 ratio [3]: 1.7 | IC50 ratio [4]: 6.2 | Ke [5]: 139 nM | Ke [6]: 0.65 nM | Ke [7]: 19 nM | IC50 ratio [8]: 154

N[C@@]1(C2=NC(=O)[C@@]3(CC[C@@]4(O)[C@H]5Cc6ccc(O)c7c6C4(CCN5CC4CC4)[C@H]3O7)N2)CC[C@@]2(O)[C@H]3Cc4ccc(O)c5c4C2(CCN3CC2CC2)[C@H]1O5
Ki [9]: 5.8 nM | IC50 ratio [3]: 0.87 | IC50 ratio [4]: 1.1 | Ke [6]: 0.46 nM | Ke ratio [10]: 151 | Ke ratio [11]: 5 | IC50 ratio [8]: 11.8

O=C1NC(=O)[C@@]2(CC[C@@]3(O)[C@H]4Cc5ccc(O)c6c5[C@@]3(CCN4CC3CC3)[C@H]2O6)N1
IC50 (Mu-type opioid receptor [12]): 71 nM

NC1=NC([C@]2(N)CC[C@@]3(O)[C@H]4Cc5ccc(O)c6c5C3(CCN4CC3CC3)[C@H]2O6)=N[C@]12CC[C@@]1(O)[C@H]3Cc4ccc(O)c5c4C1(CCN3CC1CC1)[C@H]2O5
ED50 (Mus musculus [13]): 16 nM mouse-1 | Ke ratio [14]: 67 | Ki [15]: 88 nM | Ke [16]: 12 nM | ED50 ratio [17]: 4 | Ke ratio [18]: 171 | Ke [19]: 57 nM | Ke [20]: 0.07 nM | Ki (Mu-type opioid receptor [21]): 0.98 nM | Ke ratio [1]: 184 | ED50 ratio [22]: 0.72 | Ke [23]: 4.7 nM | Ke ratio [2]: 40 | ED50 (Mus musculus [24]): 25.6 µmol/kg | IC50 ratio [3]: 2.8 | IC50 ratio [4]: 9.1 | Ke ratio [10]: 187 | Ke ratio [11]: 90 | Ke ratio [25]: 814 | ED50 ratio [26]: 0.66 | Ke [27]: 66 nM | Ke ratio [28]: 943 | ED50 (Mus musculus [29]): 68.7 µmol/kg | IC50 ratio [8]: 65

N[C@@]1(C(=O)O)CC[C@@]2(O)[C@H]3Cc4ccc(O)c5c4C2(CCN3CC2CC2)[C@H]1O5
IC50 ratio [3]: 1.1 | IC50 ratio [4]: 1.9 | Ke [6]: 27 nM | Ke [7]: 10 nM | IC50 ratio [8]: 4.8

NC(=O)[C@]1(N)CC[C@@]2(O)[C@H]3Cc4ccc(O)c5c4C2(CCN3CC2CC2)[C@H]1O5
Ke ratio [2]: 4.5 | IC50 ratio [3]: 0.89 | IC50 ratio [4]: 3.3 | Ke [6]: 9.8 nM | Ke [7]: 44 nM | IC50 ratio [8]: 11.2

N=C(N)[C@]1(N)CC[C@@]2(O)[C@H]3Cc4ccc(O)c5c4[C@@]2(CCN3CC2CC2)[C@H]1O5
IC50 (Mu-type opioid receptor [12]): 18 nM

N#C[C@@]1(N)CC[C@@]2(O)[C@H]3Cc4ccc(O)c5c4C2(CCN3CC2CC2)[C@H]1O5
IC50 ratio [3]: 2.5 | IC50 ratio [4]: 17.5 | Ke [5]: 67 nM | Ke ratio [30]: 52 | Ke [6]: 1.3 nM | Ke ratio [31]: 4.7 | Ke [7]: 6 nM | IC50 ratio [8]: 79

CC(=O)NC1=NC([C@]2(NC(C)=O)CC[C@@]3(O)[C@H]4Cc5ccc(O)c6c5C3(CCN4CC3CC3)[C@H]2O6)=N[C@]12CC[C@@]1(O)[C@H]3Cc4ccc(O)c5c4C1(CCN3CC1CC1)[C@H]2O5
IC50 ratio [3]: 1.4 | IC50 ratio [4]: 3.3 | Ke [6]: 1.9 nM | Ke ratio [31]: 23 | Ke [7]: 44 nM | IC50 ratio [8]: 11.7
